Results from different studies.
Compare with care: the assays were run in different laboratories.
KCNH2: Voltage-gated inwardly rectifying potassium channel KCNH2 (KCNH2, Homo sapiens, UniProt Q12809)
CDK7 with cyclin H: Cyclin-dependent kinase 7, with cyclin H (CDK7, Homo sapiens, UniProt P50613)
Antigen peptide transporter 1/Antigen peptide transporter 2: Antigen peptide transporter 1/Antigen peptide transporter 2 (Homo sapiens, UniProt Q03518+Q03519)
TEAD4: Transcriptional enhancer factor TEF-3 (TEAD4, Homo sapiens, UniProt Q15561)
PDE4D: 3',5'-cyclic-AMP phosphodiesterase 4D (PDE4D, Homo sapiens, UniProt Q08499)

| Compound | target | test | system | setting | IC50 [µM] |
| --- | --- | --- | --- | --- | --- |
| CN1[C@@H](CCc2ccccc2)CCC[C@H]1CCc1ccccc1 | KCNH2 | ligand displacement | HEK293 | 1 h, pH 7.4, cell membranes | 0.238 |
| O=c1cc(-c2ccccc2)oc2c1ccc1occc12 | CDK7 with cyclin H | enzyme activity, inhibitor, ADP detection | – | – | 4.8 |
| CCc1c(C)nc(-c2ccc(Cl)s2)nc1Nc1ccc(CC(=O)O)cc1 | 3',5'-cyclic-AMP phosphodiesterase 4D (PDE4D, Homo sapiens, UniProt Q08499, S190D/S715A/S717A) | enzyme activity, inhibitor, fluorescence | – | – | 1.57 |
| CC[C@H](C)[C@H](NC(=O)[C@H](CCCNC(=N)N)NC(=O)CN)C(=O)N[C@@H](CC(=O)O)C(=O)N[C@@H](CCCCN)C(=O)N1CCC[C@H]1C(=O)N[C@H](C(=O)N[C@@H](CC(C)C)C(=O)N[C@@H](C)C(=O)O)[C@@H](C)CC | Antigen peptide transporter 1/Antigen peptide transporter 2 | ligand displacement | – | – | 5.4 |
| CC(C)c1cccc(=O)c(O)c1 | eno (Escherichia coli, UniProt P0A6P9) | enzyme activity, inhibitor, absorbance | – | – | 8 to 11 |
| CCCCCCCCCCCCCC(=O)O[C@@H]1[C@@H](C)[C@@]2(O)[C@@H](C=C(CO)C[C@]3(O)C(=O)C(C)=C[C@@H]23)[C@@H]2C(C)(C)[C@]12OC(C)=O | Proteinase-activated receptor 2 (F2RL1, Homo sapiens, UniProt P55085) | calcium signal, antagonist | – | – | 0.00589 |
| CC[C@H](C)[C@H](NC(=O)[C@@H](NC(=O)[C@H](CC(N)=O)NC(=O)[C@H](CCCCN)NC(=O)[C@@H]1CCCN1C(=O)[C@H](CC(N)=O)NC(=O)[C@H](CCSC)NC(=O)[C@@H](NC(=O)[C@H](C)NC(=O)[C@H](CC(N)=O)NC(=O)[C@H](Cc1ccccc1)NC(=O)[C@H](CC(C)C)NC(=O)[C@H](C)NC(=O)[C@H](CCC(=O)O)NC(=O)[C@H](CC(C)C)NC(=O)[C@H](CC(=O)O)NC(=O)[C@@H](NC(=O)[C@H](CCC(=O)O)NC(=O)[C@H](CO)NC(C)=O)[C@@H](C)O)C(C)C)[C@@H](C)O)C(=O)N[C@H](C(=O)N1CCC[C@H]1C(=O)N1CCC[C@H]1C(=O)N[C@@H](CO)C(=O)N[C@H](C(=O)N1CCC[C@H]1C(=O)N[C@@H](CCSC)C(=O)N[C@@H](CCCNC(=N)N)C(=O)N[C@@H](CC(C)C)C(=O)N[C@@H](CCCNC(=N)N)C(=O)N[C@@H](CCCCN)C(=O)N[C@@H](CC(C)C)C(=O)N1CCC[C@H]1C(=O)N[C@@H](CC(=O)O)C(=O)N[C@@H](CO)C(=O)N[C@@H](Cc1ccccc1)C(=O)N[C@@H](Cc1ccccc1)C(=O)N[C@H](C(=O)N1CCC[C@H]1C(=O)N1CCC[C@H]1C(N)=O)[C@@H](C)O)C(C)C)C(C)C | TEAD4 | protein-protein interaction, inhibitor, TR-FRET | – | – | 0.064 |
| COc1c(-c2ccc3c(c2)OCO3)oc2c(ccc3occc32)c1=O | CDK7 with cyclin H | enzyme activity, inhibitor, ADP detection | – | – | > 50 |
| CC(C)C[C@H](NC(=O)[C@H](C)NC(=O)[C@H](C)NC(=O)[C@H](C)NC(=O)[C@H](C)NC(=O)[C@H](C)NC(=O)[C@H](C)NC(=O)[C@H](CCCNC(=N)N)NC(=O)[C@H](C)N)C(=O)O | Antigen peptide transporter 1/Antigen peptide transporter 2 | ligand displacement | – | – | 0.9 |
| CC(NC(C)(C)C)C(=O)c1cccc(Cl)c1 (centres unmarked) | Sodium-dependent dopamine transporter (Slc6a3, Rattus norvegicus, UniProt P23977) | transporter uptake, inhibitor, radiometric | – | – | 0.305 |
| CC(C)C[C@H](NC(=O)[C@H](CCC(=O)O)NC(=O)[C@@H](NC(=O)[C@H](CO)NC(=O)[C@H](CCCCN)NC(=O)[C@H](CCC(N)=O)NC(=O)[C@H](Cc1ccc(O)cc1)NC(=O)[C@H](C)NC(=O)[C@@H](N)CCCNC(=N)N)[C@@H](C)O)C(=O)O | Antigen peptide transporter 1/Antigen peptide transporter 2 | ligand displacement | – | – | 0.4 |
| CCCCOc1ccc(C(=O)CCN2CCCCC2)cc1 | PDE4D | enzyme activity, inhibitor, radiometric | – | – | 11.3 |
| C[C@H]1COCCN1c1nc(NCc2cccnc2C(F)(F)F)c2cccnc2n1 | KCNH2 | ion current, inhibitor | – | – | > 33.3 |
| CC(C)C[C@H](NC(=O)[C@H](CCC(=O)O)NC(=O)[C@@H](NC(=O)[C@H](CO)NC(=O)[C@H](CCCCN)NC(=O)[C@H](CCC(N)=O)NC(=O)[C@H](Cc1ccc(O)cc1)NC(=O)[C@@H](N)CCCNC(=N)N)[C@@H](C)O)C(=O)O | Antigen peptide transporter 1/Antigen peptide transporter 2 | ligand displacement | – | – | 100 |
| COc1cc(C(=O)NS(=O)(=O)c2ccccc2C)ccc1Cc1cn(C)c2ccc(NC(=O)OC3CCCC3)cc12 | PDE4D | enzyme activity, inhibitor, radiometric | – | – | 5.38 |
| CN1[C@@H](CC(=O)c2ccccc2)CCC[C@H]1C[C@H](O)c1ccccc1 | KCNH2 | ligand displacement | HEK293 | 1 h, pH 7.4, cell membranes | 1.5 |
| CC[C@H](C)[C@H](NC(=O)[C@H](CCCNC(=N)N)NC(=O)CN)C(=O)N[C@@H](CC(=O)O)C(=O)N[C@@H](CCCCN)C(=O)N1CCC[C@H]1C(=O)N[C@H](C(=O)N[C@@H](CC(C)C)C(=O)N[C@@H](CCCCN)C(=O)O)[C@@H](C)CC | Antigen peptide transporter 1/Antigen peptide transporter 2 | ligand displacement | – | – | 2.7 |
| O=c1c2ccccc2[nH]c(=S)n1-c1ccccc1 | Prothrombin (F2, Homo sapiens, UniProt P00734) | enzyme activity, inhibitor | – | – | 92.4 |
| CC(C)[C@H](NC(=O)[C@H](C)N)C(=O)N[C@@H](C)C(=O)N[C@@H](C)C(=O)N[C@@H](C)C(=O)N[C@@H](C)C(=O)N[C@@H](C)C(=O)N[C@@H](C)C(=O)N[C@@H](C)C(=O)N[C@@H](CCCCN)C(=O)O | Antigen peptide transporter 1/Antigen peptide transporter 2 | ligand displacement | – | – | 9.4 |
| CSCC[C@H](NC(=O)[C@H](CCCNC(=N)N)NC(=O)[C@H](CCSC)NC(=O)[C@@H]1CCCN1C(=O)[C@H](CC(C)C)NC(=O)[C@H](CO)NC(=O)[C@H](C)NC(=O)[C@@H]1CCCN1C(=O)[C@@H](NC(=O)[C@H](CC(N)=O)NC(=O)[C@H](CO)NC(=O)[C@H](CO)NC(=O)[C@H](CCCCN)NC(=O)[C@@H]1CCCN1C(=O)[C@H](CC(N)=O)NC(=O)[C@H](CCSC)NC(=O)[C@@H](NC(=O)[C@H](CO)NC(=O)[C@H](CC(N)=O)NC(=O)[C@H](Cc1ccccc1)NC(=O)[C@H](CC(C)C)NC(=O)[C@H](CC(C)C)NC(=O)[C@H](CCC(=O)O)NC(=O)[C@H](CC(C)C)NC(=O)[C@H](CC(=O)O)NC(=O)[C@@H](NC(=O)[C@H](CCC(N)=O)NC(=O)[C@H](CO)NC(C)=O)[C@@H](C)O)C(C)C)C(C)C)C(=O)N[C@@H](CCCNC(=N)N)C(=O)N[C@@H](CC(N)=O)C(=O)N[C@@H](CC(C)C)C(=O)N1CCC[C@H]1C(=O)N[C@@H](CC(=O)O)C(=O)N[C@@H](CO)C(=O)N[C@@H](Cc1ccccc1)C(=O)N[C@@H](Cc1ccccc1)C(=O)N[C@@H](CCCCN)C(=O)N1CCC[C@H]1C(=O)N1CCC[C@H]1C(N)=O | TEAD4 | protein-protein interaction, inhibitor, TR-FRET | – | – | 0.065 |
